bCat nuc transl – beta-catenin nuclear translocation modulation; AID 1665; 190,000 tested, 0.3% active; nuclear translocation activity, % at 5 µM; HeLa beta-catenin nuclear translocation, immunofluorescence imaging;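 active = nuclear translocation activity above 50% at 5 µM, with a well cell count of 50 or more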;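 also: per-cell ratio of nuclear to cytoplasmic median beta-catenin stain intensity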
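System: Human HeLa cells, endogenous beta-catenin | Compound dosing: 5 µM primary, 0.02–20 µM confirmation | Timing: 24 h compound exposure at 37°C, 5% CO2 | Measured by: Fluorescence imaging of beta-catenin antibody stain plus DAPI | Read-out basis: % activation of per-cell nuclear versus cytoplasmic median beta-catenin signal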
Hsp70 act – switches on Hsp70 transcription. 200,000 tested, 0.04% active. HeLa Hsp70 promoter luciferase reporter, luminescence; scaled: vehicle 0, proteasome-inhibitor control 100%. activation, % at 10 µM;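 active = activation above the mean across all tested compounds plus 3 SD, cutoff set per campaign, cut at about 5.5% in these data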
Autophagy mod – modulators of autophagy. MEF GFP-LC3 puncta imaging; test concentration mostly 10 µM. calls only at 10 µM (by protocol). 190,000 tested, 0.98% active. AID 463193;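 active = percentage of spot-positive cells more than 3 SD above its plate mean, without a fluorescence outlier flag or 80% toxicity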
Dynein cargo inh – blocks dynein driven cargo transport along microtubules | 3617.4 mouse cells, GR-EGFP nuclear translocation imaging; test concentration mostly 20 µM; stimulated with dexamethasone, 1 µM; stronger effect = lower value | z-score, hits read low | 220,000 tested, 0.47% active | AID 1381;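 active = plate z-score of nuclear minus cytoplasmic receptor signal below a set negative limit, without overly bright fluorescence or cell loss, cut at about -3.5 in these data, passing the limit was not always enough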;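 also: z-score of nuclear minus cytoplasmic ring GR-EGFP intensity difference per well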
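Buffer or medium: tetracycline-free induction medium containing charcoal-stripped FBS / Reagent: dexamethasone agonist, 1.0 µM final, for 30 min / Technique: automated 10x imaging of fixed Hoechst-stained cells / Times: induction 48 h, compound 1 h, agonist 30 min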
MT stabilize HCS – microtubule stabilization, imaging screen; HeLa tubulin immunostaining HCS, 24 h; share of cells brighter than vehicle mean+2SD; AID 2205; % tubulin-high responders, % at 10 µM; 200,000 tested, 0.83% active;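 active = plate Z-score above 3 for both tubulin-high and condensed-nucleus cell shares, with cell loss under 80%, at 10 µM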;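 also: anti alpha tubulin signal scored within the nucleus-defined area of each cell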
Each line names hits and unclear results; the compound was inactive in the other large screens. In the library only some 2.1% were active in any assay of this set; here they are far more common.

COc1cccc(-c2cc(C(=O)Nc3cccnc3)no2)c1	bCat nuc transl 111
CCOC(=O)C1=C(N)OC2=C(C(=O)CC(C)(C)C2)C1c1cc(CSc2nnnn2C)cs1 (stereo not drawn)	none
CC(C)(C)c1ccc(C(=O)CCCSC2=C(C#N)C(c3ccco3)C3=C(CCCC3=O)N2)cc1 (stereo not drawn)	none
O=C(c1ccccc1)c1ccccc1C(=O)N1CCN(C(=O)c2ccccc2)CC1	none
CCN(C(=O)CSc1nnc(C)n1Cc1ccccc1)C1CCS(=O)(=O)C1 (stereo not drawn)	Autophagy mod active
COc1ccc(C2Nc3cccc4cccc(c34)N2)cc1	none
C#CC(C)(C)NC(=O)c1ccc(-c2ccccc2F)cc1	none (no result: Hsp70 act, Autophagy mod, MT stabilize HCS)
Cc1nc(SCC(C)C)[nH]c(=O)c1Cc1ccccc1	Autophagy mod active
Cn1cccc1/C=C1\SC(=Nc2ccccc2)NC1=O	bCat nuc transl 85.6 (no result: Hsp70 act, Autophagy mod, MT stabilize HCS)
Cc1ccc(-c2csc(NC(=O)c3ccc(-c4ccccc4)cc3)n2)o1	none
COc1ccc2[nH]c3c(N4CCc5ccccc5C4)ncnc3c2c1	bCat nuc transl 115.4 (no result: Hsp70 act, Autophagy mod, MT stabilize HCS)
O=C(c1cccc(S(=O)(=O)N2CCc3ccccc32)c1)N1CCN(c2ccccn2)CC1	none
CCc1ccc2nc(Nc3nc(COC)cc(=O)[nH]3)nc(C)c2c1	none
CCOC(=O)c1cnn(-c2ccccc2)c1NC(=O)CN1CCCCC1	none (no result: Hsp70 act, Autophagy mod, MT stabilize HCS)
O=C(O)c1ccc2c3c(cccc13)C(=O)N(c1ccccc1)C2=O	none
Cc1[nH]c2ccccc2c1/C=N/NC(=O)c1cccc([N+](=O)[O-])c1	none
COc1cc2c(cc1NC(=O)C(C)OC(=O)c1ccc(S(=O)(=O)Nc3ccccc3Cl)cc1)oc1ccccc12 (stereo not drawn)	none
COc1ccc(Cl)cc1NC(=S)NNC(=O)C1(C)CC1(Cl)Cl (stereo not drawn)	none
O=C(N/N=C/c1ccc(N2CCOCC2)o1)c1cccc([N+](=O)[O-])c1	none (no result: bCat nuc transl)
Fc1cccc(-c2cc3nc4c(c(N5CCC6(CC5)OCCO6)n3n2)CCCC4)c1	Autophagy mod active
Cc1cc(C)cc(NC2=NC3(CCCCC3)N=C(N)N2)c1	MT stabilize HCS 46.9
CCC(=C(c1ccc(OC)cc1)c1ccc(OC)cc1)c1cn(CC(O)CN2CCN(C)CC2)c2ccccc12 (stereo not drawn)	Autophagy mod active
COc1ccc(OC)c(NC(=O)c2cnc(Nc3ccccc3OC)c3ccccc23)c1	MT stabilize HCS 19
Cn1nc([N+](=O)[O-])c(C(C#N)c2ccccn2)c(Cl)c1=O (stereo not drawn)	Dynein cargo inh -5.9
N#CC1(c2ccccc2)CCC(=O)N1Cc1ccccc1 (stereo not drawn)	none (no result: Hsp70 act, Autophagy mod, MT stabilize HCS)
O=C(CSc1nc(-c2ccccc2)c(-c2ccccc2)[nH]1)NCCN1C(=O)CSC1=O	MT stabilize HCS 18.9
CC(=O)Cc1nsc(NC(=O)c2ccc(-c3cccc(Cl)c3)o2)n1	MT stabilize HCS 13.7
CCOC(=O)CSC1=C(C#N)C(c2ccc(C)s2)CC(=O)N1 (stereo not drawn)	MT stabilize HCS 31
O=C(Cn1c(C(F)(F)F)nc2ccccc21)c1ccc(Br)cc1	none
S=C(Nc1ccc(Cl)c(Cl)c1)NC1CCN(Cc2ccccc2)CC1	Autophagy mod active (no result: Dynein cargo inh)
CC(=O)C1=C(C)NC(SCC(=O)c2ccc(Cl)c(Cl)c2)=C(C#N)C1c1ccco1 (stereo not drawn)	Autophagy mod active
N#CC1=C(SCC(=O)Nc2ccccc2)NC(=O)CC1c1ccco1 (stereo not drawn)	Autophagy mod active, MT stabilize HCS 50 (no result: bCat nuc transl)
COCC(=O)N(Cc1ccco1)c1nnc(C2CCOC2)s1 (stereo not drawn)	Autophagy mod active (no result: bCat nuc transl)
Cn1cc(Br)c(C(=O)NC(=S)Nc2ccc(S(N)(=O)=O)cc2)n1	Autophagy mod active
COc1ccc2c(c1)C(C)=CC(C)(C)N2S(=O)(=O)c1ccc(C)cc1	bCat nuc transl 62.6
N#C/C(=C/c1ccc(N2CCCCCC2)o1)c1cccc(F)c1	Autophagy mod active
N#CC1=C(SCC(=O)c2ccccc2)NC2=C(C(=O)CCC2)C1c1ccco1 (stereo not drawn)	bCat nuc transl 171
CC(=O)Oc1ccc(C(=O)O)cc1OC(C)=O	none
CCOc1ccc(NC(=O)CC2C(=O)N(c3cccc(OC)c3)C(=O)N2CCOC)cc1 (stereo not drawn)	none (no result: Hsp70 act, Autophagy mod, MT stabilize HCS)
CCN(c1ccccc1)c1cc(C)nc2ncnn12	none
C=CCNC(=O)c1ccccc1NC(=O)COc1ccccc1	none
COc1cccc(-c2cc(C(=O)Nc3cc(OC)c(OC)c(OC)c3)no2)c1	MT stabilize HCS 49 (no result: bCat nuc transl)
Cc1nc2ccc(S(=O)(=O)Nc3cccc(-c4nc5cccnc5s4)c3C)cc2s1	none
COc1ccc(-c2nc(Cn3c(SCc4cccc(F)c4)nc4ccncc43)c(C)o2)cc1OC	Autophagy mod active
Cn1nnc(NC(=O)c2cccc([N+](=O)[O-])c2)n1	none (no result: Hsp70 act, Autophagy mod, MT stabilize HCS)
N#Cc1c(-c2ccccc2)cc(C2CC2)nc1SCC(=O)c1cccs1	Autophagy mod active
COc1cc(/C=C2\N=C(c3ccccc3)NNC2=O)cc(OC)c1OC	bCat nuc transl 64.6 (no result: Hsp70 act, Autophagy mod, MT stabilize HCS)
COc1ccc(N2Cc3ccccc3C2=NC(=O)c2cncc(Br)c2)cc1	none
CCOC(=O)/C(C#N)=C\c1cn(C)c2ccccc12	none
COc1ccc(N(Cc2cc3cccc(C)c3[nH]c2=O)C(=O)C2CCCO2)cc1 (stereo not drawn)	none (no result: Hsp70 act, Autophagy mod, MT stabilize HCS)
[O-][N+]1=c2ccc(Nc3ccccc3)cc2=NC12CCCCC2	MT stabilize HCS 29.1
FC(F)(F)c1cc(-c2ccco2)nc(NCc2ccccc2)n1	none
COc1ccc(C=C2c3ccccc3C(=O)c3ccccc32)c(OC)c1	bCat nuc transl 82 (no result: Hsp70 act, Autophagy mod, MT stabilize HCS)
O=C(COC(=O)c1ccc(F)cc1)Nc1ccc(Cl)cn1	none (no result: Hsp70 act, Autophagy mod, MT stabilize HCS)
COc1ccc(CCn2c(N)c(C(=O)NCc3ccco3)c3nc4ccccc4nc32)cc1OC	none
CN(C)c1ccc(/C=N\NC(=O)c2ccc(Cn3cc(Cl)cn3)cc2)cc1	MT stabilize HCS 29
Cn1cc(C(=O)Nc2ccc(Cl)cc2)c(C(F)(F)F)n1	Autophagy mod active
Cc1ccc(CN2C(=O)c3ccccc3NC23CCN(Cc2ccccc2)CC3)cc1	Autophagy mod active
Cc1[nH][nH]c(=O)c1C(c1ccc(-c2ccc(Cl)cc2Cl)o1)c1c(C)[nH][nH]c1=O	none (no result: bCat nuc transl)
COc1cc(C2NC(=O)c3ccccc3O2)cc(OC)c1OC (stereo not drawn)	none
CCC(C)[C@H](NC(=O)Nc1ccccc1F)C(=O)O (stereo partly drawn)	none (no result: Hsp70 act, Autophagy mod, MT stabilize HCS)
Cc1noc(/C=C/Nc2ccc(F)cc2F)c1[N+](=O)[O-]	none
Cc1ccc(C)c(-n2nnnc2SCC(=O)NNC(=O)c2ccco2)c1	none
O=C(CSCc1c(F)cccc1Cl)Nc1cccnc1	Autophagy mod active
OC1CCN(c2c3c(nc4cc(-c5cccc(F)c5)nn24)CCCC3)CC1	none
O=C(Nc1ccc(Cl)cc1)/C(=C/c1ccc([N+](=O)[O-])cc1)c1nc2ccccc2s1	MT stabilize HCS 36
CC1OC2(C)OC(=N)C1(C#N)C(C#N)(C#N)C2c1ccccc1 (stereo not drawn)	none
CC(=O)NC(N(C#N)c1nc(Cl)nc(N(C)C)n1)C(Cl)(Cl)Cl (stereo not drawn)	none (no result: Hsp70 act, Autophagy mod, MT stabilize HCS)

Compound activity deposited in PubChem BioAssay by several laboratories.
